Results from ChEMBL document CHEMBL4715736, “Identification of anticancer agents based on the thieno[2,3-b]pyridine and 1H-pyrazole molecular scaffolds” (2016).

Legend:
Type in all cases: functional
HCT-116 = experiment: Growth inhibition of human HCT-116 cells assessed as cell growth at 0.1 uM incubated for 48 hrs by sulforhodamine B assay relative to control; conditions: read-out: Activity
K562 [1] = experiment: Growth inhibition of human K562 cells assessed as cell growth at 100 uM incubated for 48 hrs by sulforhodamine B assay relative to control; conditions: read-out: Activity
SF-295 = experiment: Growth inhibition of human SF-295 cells assessed as cell growth at 0.01 uM incubated for 48 hrs by sulforhodamine B assay relative to control; conditions: read-out: Activity
ACHN = experiment: Growth inhibition of human ACHN cells assessed as cell growth at 1 uM incubated for 48 hrs by sulforhodamine B assay relative to control; conditions: read-out: Activity
NCI/ADR-RES [2] = experiment: Growth inhibition of human NCI/ADR-RES cells assessed as cell growth at 0.01 uM incubated for 48 hrs by sulforhodamine B assay relative to control; conditions: read-out: Activity
NCI-H23 [3] = experiment: Growth inhibition of human NCI-H23 cells assessed as cell growth at 0.1 uM incubated for 48 hrs by sulforhodamine B assay relative to control; conditions: read-out: Activity
TK-10 = experiment: Growth inhibition of human TK-10 cells assessed as cell growth at 0.01 uM incubated for 48 hrs by sulforhodamine B assay relative to control; conditions: read-out: Activity
SF-268 [4] = experiment: Growth inhibition of human SF-268 cells assessed as cell growth at 1 uM incubated for 48 hrs by sulforhodamine B assay relative to control; conditions: read-out: Activity
SF-268 [5] = experiment: Growth inhibition of human SF-268 cells assessed as cell growth at 0.01 uM incubated for 48 hrs by sulforhodamine B assay relative to control; conditions: read-out: Activity
OVCAR-8 = experiment: Growth inhibition of human OVCAR-8 cells incubated for 48 hrs by sulforhodamine B assay; conditions: for CC50: read-out: LC50 (the source's name)
Outline: (§1)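 NCI DTP 60-line human tumour panel. Dose-response curves were run only for ligands active in the initial 10 µM screen. GI50 (concentration giving 50% of maximal inhibition of proliferation) and TGI (concentration giving total growth inhibition) were derived from these curves.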

U-251 [6] = experiment: Growth inhibition of human U-251 cells assessed as cell growth at 0.01 uM incubated for 48 hrs by sulforhodamine B assay relative to control; conditions: read-out: Activity
Malme-3M [7] = experiment: Growth inhibition of human Malme-3M cells assessed as cell growth at 1 uM incubated for 48 hrs by sulforhodamine B assay relative to control; conditions: read-out: Activity
NCI-H23 [8] = experiment: Growth inhibition of human NCI-H23 cells assessed as cell growth at 1 uM incubated for 48 hrs by sulforhodamine B assay relative to control; conditions: read-out: Activity
Hs-578T [9] = experiment: Growth inhibition of human Hs-578T cells assessed as cell growth at 0.01 uM incubated for 48 hrs by sulforhodamine B assay relative to control; conditions: read-out: Activity
NCI-H23 [10] = experiment: Growth inhibition of human NCI-H23 cells assessed as cell growth at 100 uM incubated for 48 hrs by sulforhodamine B assay relative to control; conditions: read-out: Activity
DU-145 = experiment: Growth inhibition of human DU-145 cells assessed as cell growth at 100 uM incubated for 48 hrs by sulforhodamine B assay relative to control; conditions: read-out: Activity
Outline: (§2)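 NCI Developmental Therapeutics Program NCI60 panel. Compounds that were active in the 10 µM one-dose screen went on to dose–response testing. Growth at each concentration is expressed relative to untreated control (100%). GI50 (concentration giving 50% of maximal inhibition of proliferation) and TGI (concentration giving total growth inhibition) were derived from the curves.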

HOP-62 = experiment: Growth inhibition of human HOP-62 cells incubated for 48 hrs by sulforhodamine B assay
Outline: (§3)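 NCI60 panel at the NCI Developmental Therapeutics Program. Only compounds active in the 10 µM screen went to dose-response testing. GI50, the concentration giving 50% of maximal inhibition of proliferation, and TGI, the concentration giving total growth inhibition, were derived from the dose-response curves.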

SK-OV-3 = experiment: Growth inhibition of human SK-OV-3 cells assessed as cell growth at 0.01 uM incubated for 48 hrs by sulforhodamine B assay relative to control; conditions: read-out: Activity
U-251 [11] = experiment: Growth inhibition of human U-251 cells assessed as cell growth at 0.1 uM incubated for 48 hrs by sulforhodamine B assay relative to control; conditions: read-out: Activity
SK-MEL-5 = experiment: Growth inhibition of human SK-MEL-5 cells assessed as cell growth at 0.01 uM incubated for 48 hrs by sulforhodamine B assay relative to control; conditions: read-out: Activity
NCI-H460 = experiment: Growth inhibition of human NCI-H460 cells incubated for 48 hrs by sulforhodamine B assay; outline: as §3
Hs-578T [12] = experiment: Growth inhibition of human Hs-578T cells incubated for 48 hrs by sulforhodamine B assay; conditions: for CC50: read-out: LC50 (the source's name); outline: as §3
LOX IMVI = experiment: Growth inhibition of human LOX IMVI cells assessed as cell growth at 100 uM incubated for 48 hrs by sulforhodamine B assay relative to control; conditions: read-out: Activity
Malme-3M [13] = experiment: Growth inhibition of human Malme-3M cells incubated for 48 hrs by sulforhodamine B assay; outline: as §3
OVCAR-4 = experiment: Growth inhibition of human OVCAR-4 cells assessed as cell growth at 100 uM incubated for 48 hrs by sulforhodamine B assay relative to control; conditions: read-out: Activity
K562 [14] = experiment: Growth inhibition of human K562 cells assessed as cell growth at 1 uM incubated for 48 hrs by sulforhodamine B assay relative to control; conditions: read-out: Activity
HOP-92 = experiment: Growth inhibition of human HOP-92 cells incubated for 48 hrs by sulforhodamine B assay; outline: as §3
MCF7 = experiment: Growth inhibition of human MCF7 cells assessed as cell growth at 0.01 uM incubated for 48 hrs by sulforhodamine B assay relative to control; conditions: read-out: Activity
HCC 2998 = experiment: Growth inhibition of human HCC 2998 cells assessed as cell growth at 100 uM incubated for 48 hrs by sulforhodamine B assay relative to control; conditions: read-out: Activity; outline: as §2
NCI/ADR-RES [15] = experiment: Growth inhibition of human NCI/ADR-RES cells assessed as cell growth at 1 uM incubated for 48 hrs by sulforhodamine B assay relative to control; conditions: read-out: Activity
PC-3 = experiment: Growth inhibition of human PC-3 cells assessed as cell growth at 0.1 uM incubated for 48 hrs by sulforhodamine B assay relative to control; conditions: read-out: Activity
SK-MEL-28 = experiment: Growth inhibition of human SK-MEL-28 cells incubated for 48 hrs by sulforhodamine B assay; outline: as §1
KM12 = experiment: Growth inhibition of human KM12 cells assessed as cell growth at 0.1 uM incubated for 48 hrs by sulforhodamine B assay relative to control; conditions: read-out: Activity
NCI-H322M = experiment: Growth inhibition of human NCI-H322M cells incubated for 48 hrs by sulforhodamine B assay; conditions: for CC50: read-out: LC50 (the source's name); outline: as §3
UO-31 = experiment: Growth inhibition of human UO-31 cells assessed as cell growth at 1 uM incubated for 48 hrs by sulforhodamine B assay relative to control; conditions: read-out: Activity

Cc1cc(C)c(NC(=O)c2sc3nc4c(cc3c2N)CN(Cc2ccccc2)CC4)c(C)c1
growth at 0.1 µM (HCT-116): 97%
growth at 100 µM (K562 [1]): 13%
growth at 0.01 µM (SF-295): 86%
growth at 1 µM (ACHN): 89%
growth at 0.01 µM (NCI/ADR-RES [2]): 104%
growth at 0.1 µM (NCI-H23 [3]): 103%
growth at 0.01 µM (TK-10): 103%
growth at 1 µM (SF-268 [4]): 92%
growth at 0.01 µM (SF-268 [5]): 98%
GI50 (OVCAR-8): 4.72 µM
TGI (OVCAR-8): > 100 µM
CC50 (OVCAR-8): > 100 µM
growth at 0.01 µM (U-251 [6]): 99%
growth at 1 µM (Malme-3M [7]): 76%
growth at 1 µM (NCI-H23 [8]): 93%
growth at 0.01 µM (Hs-578T [9]): 84%
growth at 100 µM (NCI-H23 [10]): 13%
growth at 100 µM (DU-145): -5%
GI50 (HOP-62): 7.73 µM
LC50 (HOP-62): > 100 µM
TGI (HOP-62): > 100 µM
growth at 0.01 µM (SK-OV-3): 92%
growth at 0.1 µM (U-251 [11]): 96%
growth at 0.01 µM (SK-MEL-5): 98%
GI50 (NCI-H460): 3.29 µM
LC50 (NCI-H460): > 100 µM
TGI (NCI-H460): 16.3 µM
GI50 (Hs-578T [12]): 2.66 µM
TGI (Hs-578T [12]): 65.9 µM
CC50 (Hs-578T [12]): > 100 µM
growth at 100 µM (LOX IMVI): -83%
GI50 (Malme-3M [13]): 3.44 µM
LC50 (Malme-3M [13]): > 100 µM
TGI (Malme-3M [13]): 42 µM
growth at 100 µM (OVCAR-4): 28%
growth at 1 µM (K562 [14]): 47%
GI50 (HOP-92): 0.877 µM
LC50 (concentration killing 50% of the starting cells) (HOP-92): > 100 µM
TGI (HOP-92): 42.6 µM
growth at 0.01 µM (MCF7): 86%
growth at 100 µM (HCC 2998): -21%
growth at 1 µM (NCI/ADR-RES [15]): 69%
growth at 0.1 µM (PC-3): 93%
GI50 (SK-MEL-28): 6.97 µM
LC50 (SK-MEL-28): > 100 µM
TGI (SK-MEL-28): 40.4 µM
growth at 0.1 µM (KM12): 103%
GI50 (NCI-H322M): 8.65 µM
TGI (NCI-H322M): > 100 µM
CC50 (NCI-H322M): > 100 µM
growth at 1 µM (UO-31): 77%

Cc1cccc(NC(=O)c2sc3nc4c(cc3c2N)C(=O)CCC4)c1
growth at 0.1 µM (HCT-116): 68%
growth at 100 µM (K562 [1]): 17%
growth at 0.01 µM (SF-295): 88%
growth at 1 µM (ACHN): 49%
growth at 0.01 µM (NCI/ADR-RES [2]): 98%
growth at 0.1 µM (NCI-H23 [3]): 82%
growth at 0.01 µM (TK-10): 91%
growth at 1 µM (SF-268 [4]): 54%
growth at 0.01 µM (SF-268 [5]): 99%
GI50 (OVCAR-8): 0.0171 µM
TGI (OVCAR-8): ≥ 100 µM
CC50 (OVCAR-8): > 100 µM
growth at 0.01 µM (U-251 [6]): 96%
growth at 1 µM (Malme-3M [7]): 36%
growth at 1 µM (NCI-H23 [8]): 35%
growth at 0.01 µM (Hs-578T [9]): 88%
growth at 100 µM (NCI-H23 [10]): 12%
growth at 100 µM (DU-145): -34%
GI50 (HOP-62): 0.331 µM
LC50 (HOP-62): > 100 µM
TGI (HOP-62): ≥ 100 µM
growth at 0.01 µM (SK-OV-3): 90%
growth at 0.1 µM (U-251 [11]): 74%
growth at 0.01 µM (SK-MEL-5): 97%
GI50 (NCI-H460): 0.286 µM
LC50 (NCI-H460): > 100 µM
TGI (NCI-H460): ≥ 100 µM
GI50 (Hs-578T [12]): 0.256 µM
TGI (Hs-578T [12]): 40.9 µM
CC50 (Hs-578T [12]): > 100 µM
growth at 100 µM (LOX IMVI): -75%
LC50 (Malme-3M [13]): > 100 µM
TGI (Malme-3M [13]): ≥ 100 µM
growth at 100 µM (OVCAR-4): -56%
growth at 1 µM (K562 [14]): 21%
GI50 (HOP-92): 1 µM
LC50 (concentration killing 50% of the starting cells) (HOP-92): > 100 µM
TGI (HOP-92): ≥ 100 µM
growth at 0.01 µM (MCF7): 86%
growth at 100 µM (HCC 2998): -23%
growth at 1 µM (NCI/ADR-RES [15]): 15%
growth at 0.1 µM (PC-3): 80%
GI50 (SK-MEL-28): 0.0308 µM
LC50 (SK-MEL-28): > 100 µM
TGI (SK-MEL-28): ≥ 100 µM
growth at 0.1 µM (KM12): 65%
TGI (NCI-H322M): > 100 µM
CC50 (NCI-H322M): > 100 µM
growth at 1 µM (UO-31): 55%
